Measured values taken from paper PMC9334479 (Infectious Diseases and Therapy, 2022).
Where a SMILES comes first, the peptide text is derived from it.

Tests used:
[1] = system: patients; conditions: cited from earlier work
[2] = Total plasma concentration of PMB, PMB1 and PMB2 by HPLC-MS/MS; assay type: in vivo, human; conditions: for Cmin (B1)/Cmin (B2): median (IQR)
Procedure, shortened: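 Critically ill adults received IV PMB sulfate. Plasma was drawn at the sixth or later dose, 10 min after infusion end (Cmax) and just before dosing (Cmin), spun at 3500g, 2–8 °C for 10 min, and stored at −80 °C. Plasma plus polymyxin E internal standard underwent formic acid/acetonitrile extraction. Analysis used C18 gradient LC and positive MRM 402.1→101.15 (PMB1), 397.4→101.15 (PMB2). AKI was graded by RIFLE SCr criteria.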

[3] = system: plasma protein; assay: Plasma protein binding rate by equilibrium dialysis; assay type: in vitro ADME; conditions: human, patient plasma, iv
Procedure, shortened: (§1)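 Patient plasma from peak (10 min post-infusion) and trough (pre-dose) draws was dialysed against isotonic phosphate buffer, pH 7.4, across a semipermeable membrane at 37 °C for 5 h. Dialysate and plasma were matrix-matched with blank plasma or buffer, then extracted and quantified by LC–MS/MS as for total levels. fu = Cd/Cp. Total and free levels were compared by Spearman rank correlation.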

[4] = Free; assay type: in vivo, human; conditions: for Free Cmax / Free Cmin: equilibrium dialysis, median (IQR); for Correlation between total and free plasma concentrations: Spearman's rank correlation, Cmax and Cmin, Fig. 2
Procedure, shortened: as §1

[5] = pH 7.4, Protein binding rate, Cmax sample, AKI group N = 25, equilibrium dialysis, phosphate buffer pH 7.4, 37 °C, 5 h, LC-MS/MS, median (IQR)
[6] = pH 7.4, Protein binding rate, Cmax sample, non-AKI group N = 64, equilibrium dialysis, phosphate buffer pH 7.4, 37 °C, 5 h, LC-MS/MS, median (IQR)
[7] = pH 7.4, Protein binding rate, Cmin sample, AKI group N = 25, equilibrium dialysis, phosphate buffer pH 7.4, 37 °C, 5 h, LC-MS/MS, median (IQR)
[8] = pH 7.4, Protein binding rate, Cmin sample, non-AKI group N = 64, equilibrium dialysis, phosphate buffer pH 7.4, 37 °C, 5 h, LC-MS/MS, median (IQR)

Row | Molecule | Incidence of AKI ([1]; colistin given iv as colistimethate sodium) | Optimal cut-off trough concentration for predicting nephrotoxicity ([1]; colistin-related nephrotoxicity) [mg/L] | Cmin (B1)/Cmin (B2) ([2]; AKI group N = 25) | Cmin (B1)/Cmin (B2) ([2]; non-AKI group N = 64) | Cmax (B1), RIFLE category Failure (F) ([2]; 1 patient with AKI stage Failure, total plasma peak concentration) | fraction unbound at 5 h ([3]; pH 7.4) | fraction unbound at 5 h [3, 5] | fraction unbound at 5 h [3, 6] | fraction unbound at 5 h [3, 7] | fraction unbound at 5 h [3, 8] | Free Cmax ([4]; AKI group N = 25) | Free Cmin ([4]; AKI group N = 25) | Correlation between total and free plasma concentrations [4] | Free Cmax ([4]; non-AKI group N = 64) | Free Cmin ([4]; non-AKI group N = 64)
1 | colistin | 30–76.1% | 3.33 | – | – | – | – | – | – | – | – | – | – | – | – | –
2 | CC[C@H](C)CCCCC(=O)N[C@@H](CCN)C(=O)N[C@H](C(=O)N[C@@H](CCN)C(=O)N[C@H]1CCNC(=O)[C@H]([C@@H](C)O)NC(=O)[C@H](CCN)NC(=O)[C@H](CCN)NC(=O)[C@H](CC(C)C)NC(=O)[C@@H](Cc2ccccc2)NC(=O)[C@H](CCN)NC1=O)[C@@H](C)O [PMB, polymyxin B] (HELM PEPTIDE1{[CC[C@H](C)CCCCC(=O)[*:2]].[Dab].T.[Dab].[Dab].[Dab].[dF].L.[Dab].[Dab].T}$PEPTIDE1,PEPTIDE1,5:R3-11:R2$$$V2.0) | – | – | 3.37 (2.85–3.68) | 3.27 (2.91–3.65) | – | – | – | – | – | – | – | – | – | – | –
3 | CC[C@H](C)CCCCC(=O)N[C@@H](CCN)C(=O)N[C@H](C(=O)N[C@@H](CCN)C(=O)N[C@H]1CCNC(=O)[C@H]([C@@H](C)O)NC(=O)[C@H](CCN)NC(=O)[C@H](CCN)NC(=O)[C@H](CC(C)C)NC(=O)[C@@H](Cc2ccccc2)NC(=O)[C@H](CCN)NC1=O)[C@@H](C)O [PMB1, polymyxin B1] (HELM PEPTIDE1{[CC[C@H](C)CCCCC(=O)[*:2]].[Dab].T.[Dab].[Dab].[Dab].[dF].L.[Dab].[Dab].T}$PEPTIDE1,PEPTIDE1,5:R3-11:R2$$$V2.0) | – | – | – | – | 6.17 | 0.055 | 0.045 | 0.042 | 0.053 | 0.057 | 0.19 (0.12–0.26) μg/ml | 0.05 (0.04–0.19) μg/ml | positively correlated | 0.14 (0.11–0.18) μg/ml | 0.07 (0.04–0.10) μg/ml
4 | CC(C)CCCCC(=O)N[C@@H](CCN)C(=O)N[C@H](C(=O)N[C@@H](CCN)C(=O)N[C@H]1CCNC(=O)[C@H]([C@@H](C)O)NC(=O)[C@H](CCN)NC(=O)[C@H](CCN)NC(=O)[C@H](CC(C)C)NC(=O)[C@@H](Cc2ccccc2)NC(=O)[C@H](CCN)NC1=O)[C@@H](C)O [PMB2, polymyxin B2] (HELM PEPTIDE1{[CC(C)CCCCC(=O)[*:2]].[Dab].T.[Dab].[Dab].[Dab].[dF].L.[Dab].[Dab].T}$PEPTIDE1,PEPTIDE1,5:R3-11:R2$$$V2.0) | – | – | – | – | – | 0.215 | 0.141 | 0.161 | 0.194 | 0.221 | 0.16 (0.14–0.19) μg/ml | 0.07 (0.06–0.09) μg/ml | positively correlated | 0.14 (0.11–0.18) μg/ml | 0.07 (0.05–0.10) μg/ml
